In ChEMBL document CHEMBL1122479, “Nucleic acid related compounds. 40. Synthesis and biological activities of 5-alkynyluracil nucleosides” (1983):
≈ marks a conversion by molar mass, not a printed value.

Columns and labels:
Assay type in all cases: functional
PRK [1] = test: Inhibitory activity against incorporation of deoxy-[1',2'-3H]uridine (dUrd) into the DNA of uninfected primary rabbit kidney (PRK) cell cultures; details: Oryctolagus cuniculus, read-out: ID50 (the source's name)
Summary of the method: (§1)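 Uninfected primary rabbit kidney cells were used as a cytotoxicity measure. Incorporation of [methyl-3H]dThd or [1',2'-3H]dUrd into cellular DNA was followed with compound present.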

PRK [2] = test: Inhibitory activity against incorporation of deoxy-[methyl.3H-]-thymidine (dThd) into the DNA of uninfected primary rabbit kidney (PRK) cell cultures; details: Oryctolagus cuniculus, read-out: ID50 (the source's name); summary of the method: as §1
L1210 [3] = test: Concentration required to reduce leukemia L1210 cell growth […]; details: Mus musculus, read-out: ID50 (the source's name)
PRK [4] = test: Concentration required to reduce Herpes simplex virus type 1 induced cytopathogenicity in primary rabbit kidney (PRK) cell cultures; details: Human alphaherpesvirus 1, PRK; read-out: ID50 (the source's name)
PRK [5] = test: Concentration required to reduce Herpes simplex virus type 2 induced cytopathogenicity in primary rabbit kidney (PRK) cell cultures; details: Human alphaherpesvirus 2, PRK; read-out: ID50 (the source's name)
PRK [6] = test: Concentration required to reduce Vaccinia virus induced cytopathogenicity in primary rabbit kidney (PRK) cell cultures; details: Orthopoxvirus vaccinia, read-out: ID50 (the source's name)
L1210 [7] = test: Inhibitory activity against incorporation of deoxy-[methyl.3H-]-thymidine (dThd) into the DNA of murine leukemia L1210 cell cultures; details: Mus musculus, read-out: ID50 (the source's name)

SMILES | IC50 (PRK [1]) | IC50 (PRK [2]) | IC50 (L1210 [3]) | IC50 (PRK [4]) | IC50 (PRK [5]) | IC50 (PRK [6]) | IC50 (L1210 [7])
O=c1[nH]c(=O)n([C@H]2C[C@H](O)[C@@H](CO)O2)cc1I [IDOXURIDINE] | 0.12 µg/mL (≈ 0.339 µM) | 1.5 µg/mL (≈ 4.24 µM) | 61 µg/mL (≈ 172 µM) | 0.15 µg/mL (≈ 0.424 µM) | 0.3 µg/mL (≈ 0.847 µM) | 0.2 µg/mL (≈ 0.565 µM) | 
O=c1[nH]c(=O)n([C@H]2C[C@H](O)[C@@H](CO)O2)cc1/C=C/Br [BRIVUDINE] | 25 µg/mL (≈ 75 µM) | 90 µg/mL (≈ 270 µM) | 0.001 µg/mL (≈ 0.003 µM) | 0.007 µg/mL (≈ 0.021 µM) | 2.5 µg/mL (≈ 7.5 µM) | 5 µg/mL (≈ 15 µM) | 
CCCCC#Cc1cn([C@H]2C[C@H](O)[C@@H](CO)O2)c(=O)[nH]c1=O | 59 µg/mL (≈ 191 µM) | 45 µg/mL (≈ 146 µM) | 1000 µg/mL (≈ 3240 µM) | 108 µg/mL (≈ 350 µM) | 350 µg/mL (≈ 1140 µM) | 45 µg/mL (≈ 146 µM) | 47 µg/mL (≈ 152 µM)
O=c1[nH]c(=O)n([C@H]2C[C@H](O)[C@@H](CO)O2)cc1C#CCCCO | > 156 µg/mL | > 200 µg/mL | 280 µg/mL (≈ 902 µM) | > 400 µg/mL | > 400 µg/mL | 125 µg/mL (≈ 403 µM) | 
COCC#Cc1cn([C@H]2C[C@H](O)[C@@H](CO)O2)c(=O)[nH]c1=O | 2 µg/mL (≈ 6.75 µM) | 16 µg/mL (≈ 54 µM) | 254 µg/mL (≈ 857 µM) | 1 µg/mL (≈ 3.38 µM) | 2 µg/mL (≈ 6.75 µM) | 2 µg/mL (≈ 6.75 µM) | 
O=c1[nH]c(=O)n([C@H]2C[C@H](O)[C@@H](CO)O2)cc1C#Cc1ccccc1 | 77 µg/mL (≈ 235 µM) | 23 µg/mL (≈ 70.1 µM) | 494 µg/mL (≈ 1500 µM) | > 400 µg/mL | > 400 µg/mL | > 400 µg/mL | 120 µg/mL (≈ 365 µM)
CCCCCC#Cc1cn([C@H]2C[C@H](O)[C@@H](CO)O2)c(=O)[nH]c1=O | 33 µg/mL (≈ 102 µM) | 9 µg/mL (≈ 27.9 µM) | 219 µg/mL (≈ 679 µM) | > 400 µg/mL | > 400 µg/mL | 70 µg/mL (≈ 217 µM) | 45 µg/mL (≈ 140 µM)
CCC#Cc1cn([C@H]2C[C@H](O)[C@@H](CO)O2)c(=O)[nH]c1=O | 2 µg/mL (≈ 7.14 µM) | 13 µg/mL (≈ 46.4 µM) | > 1000 µg/mL | 4 µg/mL (≈ 14.3 µM) | 32 µg/mL (≈ 114 µM) | 7 µg/mL (≈ 25 µM) | 
CCCC/C=C\c1cn([C@H]2C[C@H](O)[C@@H](CO)O2)c(=O)[nH]c1=O | 34 µg/mL (≈ 110 µM) | 5 µg/mL (≈ 16.1 µM) | 361 µg/mL (≈ 1160 µM) | > 400 µg/mL | > 200 µg/mL | > 400 µg/mL | 39 µg/mL (≈ 126 µM)
CC(C)(C)C#Cc1cn(C2O[C@H](CO)[C@@H](O)[C@H]2O)c(=O)[nH]c1=O (some centres not stated) | > 400 µg/mL | > 400 µg/mL |  | > 400 µg/mL | > 400 µg/mL | > 400 µg/mL | > 1000 µg/mL
O=c1[nH]c(=O)n([C@H]2C[C@H](O)[C@@H](CO)O2)cc1C#CCCO | 13 µg/mL (≈ 43.9 µM) | 73 µg/mL (≈ 246 µM) | > 1000 µg/mL | 18 µg/mL (≈ 60.8 µM) | 47 µg/mL (≈ 159 µM) | 10 µg/mL (≈ 33.8 µM) | 
O=c1[nH]c(=O)n([C@H]2C[C@H](O)[C@@H](CO)O2)cc1C#CCO | 8 µg/mL (≈ 28.3 µM) | 68 µg/mL (≈ 241 µM) | > 1000 µg/mL | 36 µg/mL (≈ 128 µM) | 37 µg/mL (≈ 131 µM) | 10 µg/mL (≈ 35.4 µM) | 
CCCCCCc1cn([C@H]2C[C@H](O)[C@@H](CO)O2)c(=O)[nH]c1=O | 52 µg/mL (≈ 166 µM) | 7 µg/mL (≈ 22.4 µM) | 301 µg/mL (≈ 964 µM) | 400 µg/mL (≈ 1280 µM) | 350 µg/mL (≈ 1120 µM) | 300 µg/mL (≈ 960 µM) | 
CC(C)(C)C#Cc1cn([C@H]2C[C@H](O)[C@@H](CO)O2)c(=O)[nH]c1=O | 2 µg/mL (≈ 6.49 µM) | 6 µg/mL (≈ 19.5 µM) | 287 µg/mL (≈ 931 µM) | 4 µg/mL (≈ 13 µM) | 19 µg/mL (≈ 61.6 µM) | 7 µg/mL (≈ 22.7 µM) | 
Cc1ccc(S(=O)(=O)OCCC#Cc2cn([C@H]3C[C@H](O)[C@@H](CO)O3)c(=O)[nH]c2=O)cc1 | 44 µg/mL (≈ 97.7 µM) | 13 µg/mL (≈ 28.9 µM) | > 200 µg/mL | 33 µg/mL (≈ 73.3 µM) | 63 µg/mL (≈ 140 µM) | 10 µg/mL (≈ 22.2 µM) | 112 µg/mL (≈ 249 µM)
C#Cc1cn([C@H]2C[C@H](O)[C@@H](CO)O2)c(=O)[nH]c1=O | 0.05 µg/mL (≈ 0.198 µM) | 3 µg/mL (≈ 11.9 µM) | 0.09 µg/mL (≈ 0.357 µM) | 0.5 µg/mL (≈ 1.98 µM) | 1 µg/mL (≈ 3.96 µM) | 0.1 µg/mL (≈ 0.396 µM) | 
CC#Cc1cn(C2O[C@H](CO)[C@@H](O)[C@@H]2O)c(=O)[nH]c1=O (some centres not stated) | > 100 µg/mL | 92 µg/mL (≈ 326 µM) | 36 µg/mL (≈ 128 µM) | 20 µg/mL (≈ 70.9 µM) | 50 µg/mL (≈ 177 µM) | 200 µg/mL (≈ 709 µM) | > 1000 µg/mL
CC#Cc1cn([C@H]2C[C@H](O)[C@@H](CO)O2)c(=O)[nH]c1=O | 0.7 µg/mL (≈ 2.63 µM) | 3 µg/mL (≈ 11.3 µM) | 164 µg/mL (≈ 616 µM) | 0.3 µg/mL (≈ 1.13 µM) | 0.7 µg/mL (≈ 2.63 µM) | 0.4 µg/mL (≈ 1.5 µM) | 
CCC#Cc1cn(C2O[C@H](CO)[C@@H](O)[C@@H]2O)c(=O)[nH]c1=O (some centres not stated) | 215 µg/mL (≈ 726 µM) | 120 µg/mL (≈ 405 µM) | > 1000 µg/mL | 200 µg/mL (≈ 675 µM) | > 400 µg/mL | > 400 µg/mL | > 1000 µg/mL
CCCC#Cc1cn([C@H]2C[C@H](O)[C@@H](CO)O2)c(=O)[nH]c1=O | 3 µg/mL (≈ 10.2 µM) | 9 µg/mL (≈ 30.6 µM) | > 1000 µg/mL | 4 µg/mL (≈ 13.6 µM) | 90 µg/mL (≈ 306 µM) | 7 µg/mL (≈ 23.8 µM) | 
